According to ChEMBL document CHEMBL3621052, “Small cyclic agonists of iron regulatory hormone hepcidin” (Bioorg Med Chem Lett, 2015):
Each block holds one compound with its values, some of them ahead of it. Active and inactive are the calls of the source. No cut-off for these calls is given here. Starred links: 1 amine or outer side, 2 acyl side, 3 side chain; linkers in the order of their positions; H or OH if unused. Positions of bridges follow the written chain, without caps; N, C: chain ends. Residues, ends and D or L forms follow the SMILES beside them. *: point of attachment. Propanoyl(3,3-Ph2) = O=C(CC(c1ccccc1)c1ccccc1)*; X1 = CCCCCCCCCCCCCCCC(=O)NCCOCCOCCN*; mXylylene = c1cc(C[*:1])cc(C[*:2])c1

Assays:
Ferroportin = molecular target: T1, Ferroportin (Homo sapiens, UniProt Q9NP59); test: Agonist activity at GFP-fused human FPN transfected in HEK293 cells assessed as protein degradation after 24 hrs by flow cytometric analysis; format: cell-based
T1 sequence (Q9NP59 whole entry): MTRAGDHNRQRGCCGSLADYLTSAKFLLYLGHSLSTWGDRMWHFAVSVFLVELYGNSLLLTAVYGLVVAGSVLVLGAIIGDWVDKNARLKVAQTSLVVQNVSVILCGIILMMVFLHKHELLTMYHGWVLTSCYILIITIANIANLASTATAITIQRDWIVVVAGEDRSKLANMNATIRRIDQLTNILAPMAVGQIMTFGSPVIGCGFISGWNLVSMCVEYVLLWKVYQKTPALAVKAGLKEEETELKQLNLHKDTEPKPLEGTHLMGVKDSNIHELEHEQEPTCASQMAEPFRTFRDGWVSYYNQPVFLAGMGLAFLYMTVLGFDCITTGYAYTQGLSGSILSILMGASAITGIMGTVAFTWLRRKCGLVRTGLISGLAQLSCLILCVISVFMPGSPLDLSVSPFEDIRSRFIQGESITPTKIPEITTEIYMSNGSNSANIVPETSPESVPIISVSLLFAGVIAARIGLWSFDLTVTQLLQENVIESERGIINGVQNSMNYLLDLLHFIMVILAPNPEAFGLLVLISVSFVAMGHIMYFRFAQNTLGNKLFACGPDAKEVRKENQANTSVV
In short: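 HEK293:TREX-Fpn-GFP cells (human ferroportin-GFP, doxycycline-inducible) plated on poly-D-lysine with 20 μM FAC, induced with 500 ng/mL doxycycline for 24 h, washed, then peptide-treated 24 h. Green fluorescence read by flow cytometry at 1 × 10^6 cells/mL, gated against uninduced cells. Activity expressed as fraction of hep25: 1 − [(Fx − Fhep25)/(Funtreated − Fhep25)]. 3–6 independent repeats.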

Mus musculus [1] = test: Decrease in serum iron level in C57BL/6 mouse at 50 to 100 nmol, sc after 24 hrs by colorimetric analysis; format: functional, organism-based; details: in the assay text read “50 to 200 nmol” for “50 to 100 nmol”
In short: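 C57BL/6 mice on NIH 31 diet (iron 336 mg/kg) received 50, 100 or 200 nmoles peptide in 100 μL PBS sc, or PBS alone. Killed at 24 h, serum from cardiac puncture. Serum iron measured by microplate colorimetric assay using 50 μL serum. Reported as % decrease versus mean of PBS-injected mice.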

Mus musculus [2] = test: Decrease in serum iron level in C57BL/6 mouse at 50 nmol, sc after 24 hrs by colorimetric analysis; format: functional, organism-based
In short: (§1)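 C57BL/6 mice on NIH 31 diet (iron 336 mg/kg). Single subcutaneous injection of 50, 100 or 200 nmoles peptide in 100 μL PBS; controls received PBS alone. Killed at 24 h, serum from cardiac blood. Serum iron by colorimetric assay (microplate, 50 μL serum). Percent decrease versus mean of PBS-injected mice.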

Plasma = test: Metabolic stability in mouse plasma at 25 uM by LC/MS analysis; format: ADME, cell-free
In short: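 Peptide from 10 mM DMSO stock added to fresh mouse plasma (final 25 μM), incubated at 37 °C. Samples (10 μL) taken at time-points and diluted into DMSO/ACN 1:1 with 0.1% TFA. Centrifuged 13000 rpm, 10 min. Supernatant analysed by triple-quadrupole LC/MS with NM4A-Me peptide as internal standard.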

Mus musculus [3] = test: Decrease in serum iron level in C57BL/6 mouse at 50 to 200 nmol, sc after 24 hrs by colorimetric analysis; format: functional, organism-based; in short: as §1
[4] = Half life in cynomolgus monkey; format: ADME, organism-based, Macaca fascicularis; details: in vivo

EC50 (Ferroportin): 44.2 nM
SMILES: CCCCCCCCCCCCCCCCNC(=O)CN(CC(N)=O)C(=O)CCCCCNC(=O)[C@@H]1CSCc2cccc(c2)CSC[C@H](NC(C)=O)C(=O)N[C@@H](C(c2ccccc2)c2ccccc2)C(=O)N2CCC[C@H]2C(=O)N[C@@H](CCCNC(=N)N)C(=O)N[C@@H](CS)C(=O)N[C@@H](CCCNC(=N)N)C(=O)N[C@@H](Cc2ccccc2)C(=O)N1
Activity (Mus musculus [1]): inactive

SMILES: CCCCCCCCCCCCCCCC(=O)NCCOCCOCCNC(=O)[C@@H]1CSCc2cccc(c2)CSC[C@H](NC(=O)CC(c2ccccc2)c2ccccc2)C(=O)N[C@@H](CCCNC(=N)N)C(=O)N[C@@H](CS)C(=O)N[C@@H](CCCNC(=N)N)C(=O)N[C@@H](Cc2ccccc2)C(=O)N1 ({Propanoyl(3,3-Ph2)}-CRCRFC-X1; linker 1-6 via mXylylene)
Activity (Mus musculus [2]): inactive | Stability (Plasma): Stable | EC50 (Ferroportin): 52.3 nM

SMILES: N=C(N)NCCC[C@@H]1NC(=O)[C@@H](NC(=O)CC(c2ccccc2)c2ccccc2)CSCc2cccc(c2)CSC[C@@H](C(N)=O)NC(=O)[C@H](Cc2ccccc2)NC(=O)[C@H](CCCNC(=N)N)NC(=O)[C@H](CS)NC1=O ({Propanoyl(3,3-Ph2)}-CRCRFC-NH2; linker 1-6 via mXylylene)
Activity (Mus musculus [3]): inactive | EC50 (Ferroportin): 104 nM

half-life [4]: < 2.5 min
SMILES: CC[C@H](C)[C@@H]1NC(=O)[C@@H](NC(=O)[C@@H](NC(=O)[C@@H]2CCCN2C(=O)[C@H](Cc2ccccc2)NC(=O)[C@H](Cc2c[nH]cn2)NC(=O)[C@@H](NC(=O)[C@@H](N)CC(=O)O)[C@@H](C)O)[C@@H](C)CC)CSSC[C@@H](C(=O)N[C@@H](CCCCN)C(=O)N[C@H](C(=O)O)[C@@H](C)O)NC(=O)[C@@H]2CSSC[C@@H]3NC(=O)[C@@H]4CSSC[C@H](NC(=O)[C@H](Cc5ccccc5)NC1=O)C(=O)N[C@@H](CSSC[C@H](NC(=O)[C@H](CCCCN)NC(=O)[C@H](CO)NC(=O)[C@H](CCCNC(=N)N)NC(=O)[C@H](Cc1c[nH]cn1)NC3=O)C(=O)NCC(=O)N[C@@H](CCSC)C(=O)N2)C(=O)NCC(=O)N4
